Measurements: ChEMBL document CHEMBL4145567, “Natural Stilbenoids Have Anti-Inflammatory Properties in Vivo and Down-Regulate the Production of Inflammatory Mediators NO, IL6, and MCP1 Possibly in a PI3K/Akt-Dependent Manner” (J Nat Prod, 2018)
Active and inactive are the calls of the source. The calls are words filed in the database; no cut-off is given here.

Key:
J774 [1] = experiment: Inhibition of PI3K/Akt in mouse J774 cells assessed as reduction in LPS-induced Akt phosphorylation at Ser473 after 4 hrs by Western blot analysis; type: cell-based
Outline: (§1)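 J774 macrophages were exposed to LPS (10 ng/mL) for 4 h with increasing compound concentrations, then lysed on ice in Tris/EDTA/Triton buffer with protease and phosphatase inhibitors. Lysate protein (20 μg) was Western blotted with an antibody against Akt phospho-S473. Chemiluminescence was quantified; mean + SEM, n = 4.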

J774 [2] = experiment: Antiinflammatory activity in mouse J774 cells assessed as reduction in LPS-induced nitric oxide production after 24 hrs by Griess assay; type: functional, cell-based; conditions: for IC50: J774, 24 h
Outline: (§2)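 Confluent J774 macrophages (72 h growth, DMEM/10% FBS) were treated with LPS 10 ng/mL plus increasing compound concentrations for 24 h. NO production was followed as nitrite accumulated in the medium, measured by Griess test. The half-maximal inhibitory concentration was derived from the concentration series; n = 4.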

J774 [3] = experiment: Antiinflammatory activity in mouse J774 cells assessed as reduction in LPS-induced IL6 expression after 24 hrs by ELISA; type: functional, cell-based; conditions: for IC50: J774, 24 h
Outline: (§3)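 J774 macrophages were grown 72 h to confluence in DMEM with 10% heat-inactivated FBS. Cells were stimulated with LPS (10 ng/mL) with increasing compound concentrations for 24 h. IL6 or MCP1 in the collected medium was measured by ELISA. Concentration giving 50% inhibition was taken from the concentration series; mean + SEM, n = 4.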

J774 [4] = experiment: Antiinflammatory activity in mouse J774 cells assessed as reduction in LPS-induced MCP1 expression after 24 hrs by ELISA; type: functional, cell-based; conditions: for IC50: J774, 24 h; outline: as §3
J774 [5] = experiment: Inhibition of PI3K/Akt in mouse J774 cells assessed as reduction in LPS-induced Akt phosphorylation at Ser473 at 30 uM after 4 hrs by Western blot analysis; type: cell-based; outline: as §1
J774 [6] = experiment: Antiinflammatory activity in mouse J774 cells assessed as reduction in LPS-induced nitric oxide production at 30 uM after 24 hrs by Griess assay; type: functional, cell-based; outline: as §2
J774 [7] = experiment: Antiinflammatory activity in mouse J774 cells assessed as reduction in LPS-induced IL6 expression at 30 uM after 24 hrs by ELISA; type: functional, cell-based; outline: as §3
J774 [8] = experiment: Antiinflammatory activity in mouse J774 cells assessed as reduction in LPS-induced MCP1 expression at 30 uM after 24 hrs by ELISA; type: functional, cell-based; outline: as §3
J774 [9] = experiment: Inhibition of PI3K/Akt in mouse J774 cells assessed as reduction in LPS-induced Akt phosphorylation at Ser473 at 100 uM after 4 hrs by Western blot analysis; type: cell-based; outline: as §1
Mus musculus [10] = experiment: Antiinflammatory activity in carrageenan induced C57BL/6 mouse model of inflammation assessed as reduction in MCP1 expression in hind paw at 2 mg/kg, ip pretreated for 1 to 2 hrs followed by carrageenan challenge measured after 6 hrs by ELISA; type: functional, organism-based
Outline: (§4)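 Compound was given i.p. in 10% DMSO/PBS (pH 7.4) before intradermal 1.5% w/v λ-carrageenan (50 μL) into one hindpaw under anesthesia; the contralateral paw got saline. At 6 h, paw tissue was collected into 50 mM Tris pH 7.4, 150 mM NaCl with protease/phosphatase inhibitors, minced and centrifuged (10000g, 10 min). Supernatant cytokine was read by ELISA; n = 6–7/group.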

Mus musculus [11] = experiment: Antiinflammatory activity in carrageenan induced C57BL/6 mouse model of inflammation assessed as reduction in paw edema at 2 mg/kg, ip pretreated for 1 to 2 hrs followed by carrageenan challenge measured after 3 to 6 hrs by plethysmometer; type: functional, organism-based
Outline: (§5)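 Mice got compound i.p. in 10% DMSO in PBS (pH 7.4) before carrageenan. Under i.p. medetomidine (0.5 mg/kg) plus ketamine (75 mg/kg), one hindpaw received 50 μL intradermal 1.5% w/v λ-carrageenan in saline, and the contralateral paw got saline. Paw volume was measured by plethysmometer before and 3 and 6 h after. Edema = carrageenan-paw minus saline-paw volume change; n = 6–7/group.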

Mus musculus [12] = experiment: Antiinflammatory activity in carrageenan induced C57BL/6 mouse model of inflammation assessed as reduction in IL6 expression in hind paw at 2 mg/kg, ip pretreated for 1 to 2 hrs followed by carrageenan challenge measured after 6 hrs by ELISA; type: functional, organism-based; outline: as §4
J774 [13] = experiment: Inhibition of PI3K/Akt in mouse J774 cells assessed as reduction in LPS-induced Akt phosphorylation at Ser473 at 10 uM after 4 hrs by Western blot analysis; type: cell-based; outline: as §1
Mus musculus [14] = experiment: Antiinflammatory activity in carrageenan induced C57BL/6 mouse model of inflammation assessed as reduction in IL6 expression in hind paw at 15 mg/kg, ip pretreated for 1 to 2 hrs followed by carrageenan challenge measured after 6 hrs by ELISA; type: functional, organism-based; outline: as §4
Mus musculus [15] = experiment: Antiinflammatory activity in carrageenan induced C57BL/6 mouse model of inflammation assessed as reduction in MCP1 expression in hind paw at 15 mg/kg, ip pretreated for 1 to 2 hrs followed by carrageenan challenge measured after 6 hrs by ELISA; type: functional, organism-based; outline: as §4
Mus musculus [16] = experiment: Antiinflammatory activity in carrageenan induced C57BL/6 mouse model of inflammation assessed as reduction in paw edema at 15 mg/kg, ip pretreated for 1 to 2 hrs followed by carrageenan challenge measured after 3 to 6 hrs by plethysmometer; type: functional, organism-based; outline: as §5
Mus musculus [17] = experiment: Antiinflammatory activity in carrageenan induced C57BL/6 mouse model of inflammation assessed as reduction in paw edema at 30 mg/kg, ip pretreated for 1 to 2 hrs followed by carrageenan challenge measured after 3 to 6 hrs by plethysmometer; type: functional, organism-based; outline: as §5
Mus musculus [18] = experiment: Antiinflammatory activity in carrageenan induced C57BL/6 mouse model of inflammation assessed as reduction in MCP1 expression in hind paw at 30 mg/kg, ip pretreated for 1 to 2 hrs followed by carrageenan challenge measured after 6 hrs by ELISA; type: functional, organism-based; outline: as §4
Mus musculus [19] = experiment: Antiinflammatory activity in carrageenan induced C57BL/6 mouse model of inflammation assessed as reduction in IL6 expression in hind paw at 30 mg/kg, ip pretreated for 1 to 2 hrs followed by carrageenan challenge measured after 6 hrs by ELISA; type: functional, organism-based; outline: as §4

SMILES | inhibition (J774 [1]) | Activity (J774 [2]) | IC50 (J774 [2]) [µM] | Activity (J774 [3]) | IC50 (J774 [3]) [µM] | Activity (J774 [4]) | IC50 (J774 [4]) [µM] | inhibition (J774 [5]) | also measured
COc1ccc(/C=C/c2cc(O)cc(O)c2)cc1O | Dose-dependent effect | Dose-dependent effect | 103 | Dose-dependent effect | 99.1 | Dose-dependent effect | 19.4 | – | –
C=CCOc1cc(O)cc(/C=C/c2ccccc2)c1 | – | – | – | – | – | – | – | Active | –
CC(C)(C)Oc1cc(O)cc(/C=C/c2ccccc2)c1 | – | – | – | – | – | – | – | inactive | –
CCCOc1cc(O)cc(/C=C/c2ccccc2)c1 | – | – | – | – | – | – | – | inactive | –
CCOc1cc(O)cc(/C=C/c2ccccc2)c1 | – | – | – | – | – | – | – | Active | –
COc1ccc(/C=C/c2cc(O)cc(O[C@@H]3O[C@H](CO)[C@@H](O)[C@H](O)[C@H]3O)c2)cc1O | – | – | – | – | – | – | – | – | Activity (J774 [6]): inactive; Activity (J774 [7]): inactive; Activity (J774 [8]): inactive; inhibition (J774 [9]): inactive
C[C@@H]1C[C@H]2[C@@H]3CCC4=CC(=O)C=C[C@]4(C)[C@@]3(F)[C@@H](O)C[C@]2(C)[C@@]1(O)C(=O)CO | – | – | – | – | – | – | – | – | Activity (Mus musculus [10]): Active; Activity (Mus musculus [11]): Active; Activity (Mus musculus [12]): Active
OC[C@H]1O[C@@H](Oc2cc(O)cc(/C=C/c3ccc(O)c(O)c3)c2)[C@H](O)[C@@H](O)[C@@H]1O | – | – | – | – | – | – | – | – | Activity (J774 [6]): inactive; Activity (J774 [7]): inactive; Activity (J774 [8]): inactive; inhibition (J774 [9]): inactive
Oc1cc(/C=C/c2ccccc2)cc(OCc2ccccc2)c1 | – | – | – | – | – | – | – | inactive | –
O=c1cc(N2CCOCC2)oc2c(-c3ccccc3)cccc12 [LY-294002] | – | – | 8.9 | – | 5.1 | – | 3.7 | – | inhibition (J774 [13]): Active; Activity (Mus musculus [14]): Active; Activity (Mus musculus [15]): Active; Activity (Mus musculus [16]): Active
Oc1cc(O)cc(/C=C/c2ccc(O)c(O)c2)c1 [PICEATANNOL] | Dose-dependent effect | Dose-dependent effect | 2.6 | Dose-dependent effect | 13 | Dose-dependent effect | 4 | – | Activity (Mus musculus [17]): Active; Activity (Mus musculus [18]): Active; Activity (Mus musculus [19]): Active
COc1cc(O)cc(/C=C/c2ccccc2)c1 [PINOSYLVIN METHYL ETHER] | Dose-dependent effect | Dose-dependent effect | 37 | Dose-dependent effect | 30.2 | Dose-dependent effect | 23.7 | – | –
Oc1cc(O)cc(/C=C/c2ccccc2)c1 [PINOSYLVIN] | Dose-dependent effect | Dose-dependent effect | 16.6 | Dose-dependent effect | 32.1 | Dose-dependent effect | 38.7 | – | Activity (Mus musculus [17]): Active; Activity (Mus musculus [18]): Active; Activity (Mus musculus [19]): Active
COc1cc(/C=C/c2ccc(O)cc2)cc(OC)c1 [PTEROSTILBENE] | Dose-dependent effect | Dose-dependent effect | 16.7 | Dose-dependent effect | 8.7 | Dose-dependent effect | 10.5 | – | Activity (Mus musculus [17]): Active; Activity (Mus musculus [18]): Active; Activity (Mus musculus [19]): Active
Oc1ccc(/C=C/c2cc(O)cc(O)c2)cc1 [RESVERATROL] | Dose-dependent effect | Dose-dependent effect | 12.2 | Dose-dependent effect | 6.8 | Dose-dependent effect | 13.6 | – | –
